Converted amounts (≈) assume the structure as drawn.
Tests used:
Staphylococcus aureus [1] = test: Antibacterial activity against vancomycin-resistant Staphylococcus aureus clinical isolate 10 assessed as bacterial growth inhibition after 20 hrs by broth microdilution assay; format: functional
Procedure, shortened: (§1)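 Broth microdilution: 0.5 McFarland suspension from an overnight culture, diluted 1:100 in cation-adjusted Mueller Hinton broth (CAMHB), given serial dilutions of test agent for 20 h at 37 °C. MIC is the lowest concentration with no visible growth.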

Staphylococcus aureus [2] = test: Antibacterial activity against methicillin-susceptible Staphylococcus aureus ATCC 25923 in presence of 5% v/v serum; format: functional
Staphylococcus aureus [3] = test: Antibacterial activity against linezolid-resistant Staphylococcus aureus assessed as bacterial growth inhibition incubated for 20 hrs by broth dilution method; format: functional; procedure, shortened: as §1
Staphylococcus aureus [4] = test: Antibacterial activity against methicillin-susceptible Staphylococcus aureus ATCC 25923 in presence of 10% v/v serum; format: functional
Staphylococcus aureus [5] = test: Ratio of MBC to MIC against vancomycin-intermediate resistant Staphylococcus aureus Mu50 ATCC 700699; format: functional
Procedure, shortened: (§2)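 For MBC, 5 μL from each well was spotted on agar and incubated overnight; MBC is the lowest concentration with no visible growth. Ratio taken as MBC over MIC.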

Staphylococcus aureus [6] = test: Antibacterial activity against vancomycin-resistant Staphylococcus aureus HIP11714 assessed as inhibition of bacterial growth incubated for 20 hrs by broth microdilution method; format: functional; conditions: HIP11714, 20 h; procedure, shortened: as §1
Acinetobacter baumannii [7] = test: Antibacterial activity against multidrug-resistant Acinetobacter baumannii BAA 1605 assessed as zone of inhibition by disc diffusion method; format: functional
Staphylococcus aureus [8] = test: Bactericidal activity against vancomycin-intermediate resistant Staphylococcus aureus Mu50 ATCC 700699 assessed as bacterial killing incubated for over night; format: functional; procedure, shortened: as §2
Escherichia coli = test: Antibacterial activity against beta-lactam resistant Escherichia coli BAA 2326 assessed as zone of inhibition by disc diffusion method; format: functional
Pseudomonas aeruginosa = test: Antibacterial activity against Pseudomonas aeruginosa ATCC 15422 assessed as zone of inhibition by disc diffusion method; format: functional
Klebsiella pneumoniae = test: Antibacterial activity against multidrug-resistant Klebsiella pneumoniae ATCC 700603 assessed as zone of inhibition by disc diffusion method; format: functional
Staphylococcus aureus [9] = test: Antibacterial activity against vancomycin-intermediate resistant Staphylococcus aureus Mu50 ATCC 700699 assessed as bacterial growth inhibition incubated for 20 hrs by broth dilution method; format: functional; procedure, shortened: as §1
Staphylococcus aureus [10] = test: Antibacterial activity against hospital acquired methicillin-resistant Staphylococcus aureus ATCC 43300 assessed as zone of inhibition by disc diffusion method; format: functional
Staphylococcus aureus [11] = test: Bactericidal activity against heterogeneous vancomycin-intermediate Staphylococcus aureus Mu3 ATCC 700698 assessed as bacterial killing incubated for over night; format: functional; procedure, shortened: as §2
Staphylococcus aureus [12] = test: Bactericidal activity against Vancomycin-resistant Staphylococcus aureus HIP11714 assessed as bacterial killing incubated for over night; format: functional; procedure, shortened: as §2
Staphylococcus aureus [13] = test: Ratio of MBC to MIC against methicillin-susceptible Staphylococcus aureus ATCC 25923; format: functional; procedure, shortened: as §2
Staphylococcus aureus [14] = test: Antibacterial activity against methicillin-susceptible Staphylococcus aureus ATCC 25923 in presence of 0.05% v/v albumin; format: functional
Enterococcus faecalis = test: Antibacterial activity against vancomycin-susceptible Enterococcus faecalis ATCC 29212 assessed as zone of inhibition by disc diffusion method; format: functional
Staphylococcus aureus [15] = test: Ratio of MBC to MIC against methicillin-resistant Staphylococcus aureus ATCC 43300; format: functional; procedure, shortened: as §2
Bacillus anthracis = test: Antibacterial activity against Bacillus anthracis Sterne 34F2 assessed as zone of inhibition by disc diffusion method; format: functional
Acinetobacter baumannii [16] = test: Antibacterial activity against Acinetobacter baumannii ATCC 19606 assessed as zone of inhibition by disc diffusion method; format: functional
Staphylococcus aureus [17] = test: Bactericidal activity against methicillin-resistant Staphylococcus aureus ATCC 43300 assessed as bacterial killing incubated for over night; format: functional; procedure, shortened: as §2
Staphylococcus aureus [18] = test: Antibacterial activity against heterogeneous vancomycin-intermediate Staphylococcus aureus Mu3 ATCC 700698 assessed as bacterial growth inhibition incubated for 20 hrs by broth dilution method; format: functional; procedure, shortened: as §1
Staphylococcus aureus [19] = test: Bactericidal activity against methicillin-susceptible Staphylococcus aureus ATCC 25923 assessed as bacterial killing incubated for over night; format: functional
Procedure, shortened: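 5 μL from each well was spotted on agar and incubated overnight. MBC was taken as the lowest concentration with no visible growth.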

[20] = test system: Staphylococcus epidermidis; test: Antibacterial activity against Staphylococcus epidermidis ATCC 14990 assessed as zone of inhibition by disc diffusion method; format: functional
Staphylococcus aureus [21] = test: Antibacterial activity against vancomycin-intermediate Staphylococcus aureus clinical isolate 12 assessed as bacterial growth inhibition after 20 hrs by broth microdilution assay; format: functional; procedure, shortened: as §1
Staphylococcus aureus [22] = test: Antibacterial activity against methicillin-susceptible Staphylococcus aureus ATCC 25923 in presence of glutathione; format: functional
Procedure, shortened: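 Broth microdilution MIC: a 0.5 McFarland suspension from overnight culture was diluted 1:100 in cation-adjusted Mueller Hinton broth supplemented with glutathione 100 μM. It was exposed to serial dilutions for 20 h at 37 °C. MIC was taken as the lowest concentration with no visible growth.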

Enterobacter cloacae = test: Antibacterial activity against Enterobacter cloacae ATCC 23355 assessed as zone of inhibition by disc diffusion method; format: functional
Staphylococcus aureus [23] = test: Antibacterial activity against methicillin-resistant Staphylococcus aureus ATCC 43300 assessed as bacterial growth inhibition incubated for 20 hrs by broth dilution method; format: functional; procedure, shortened: as §1
Enterococcus faecium = test: Antibacterial activity against vancomycin-resistant Enterococcus faecium ATCC 700221 assessed as zone of inhibition by disc diffusion method; format: functional
Staphylococcus aureus [24] = test: Ratio of MBC to MIC against heterogeneous vancomycin-intermediate Staphylococcus aureus Mu3 ATCC 700698; format: functional; procedure, shortened: as §2
Staphylococcus aureus [25] = test: Antibacterial activity against methicillin-susceptible Staphylococcus aureus ATCC 25923 assessed as bacterial growth inhibition incubated for 20 hrs by broth dilution method; format: functional; procedure, shortened: as §1
Staphylococcus aureus [26] = test: Ration of MBC to MIC against Vancomycin-resistant Staphylococcus aureus HIP11714; format: functional; procedure, shortened: as §2
Staphylococcus aureus [27] = test: Antibacterial activity against methicillin-susceptible Staphylococcus aureus ATCC 25923 assessed as zone of inhibition by disc diffusion method; format: functional
Staphylococcus aureus [28] = test: Bactericidal activity against linezolid-resistant Staphylococcus aureus assessed as bacterial killing incubated for over night
Staphylococcus aureus [29] = test: Antibacterial activity against vancomycin-resistant Staphylococcus aureus HIP11714 assessed as zone of inhibition by disc diffusion method; format: functional
Staphylococcus aureus [30] = test: Ratio of MBC to MIC against linezolid-resistant Staphylococcus aureus; format: functional; procedure, shortened: as §2
Staphylococcus aureus [31] = test: Antibacterial activity against heterogeneous vancomycin-intermediate resistant Staphylococcus aureus Mu3 ATCC 700698 assessed as zone of inhibition by disc diffusion method; format: functional
Staphylococcus aureus [32] = test: Antibacterial activity against community acquired methicillin-resistant Staphylococcus aureus BAA 1747 assessed as zone of inhibition by disc diffusion method; format: functional
Staphylococcus aureus [33] = test: Antibacterial activity against vancomycin-intermediate resistant Staphylococcus aureus Mu50 ATCC 700699 assessed as zone of inhibition by disc diffusion method; format: functional

Row | Compound | MIC50 (Staphylococcus aureus [1]) | MIC90 (Staphylococcus aureus [1]) | MIC (Staphylococcus aureus [2]) | MIC (Staphylococcus aureus [3]) | MIC (Staphylococcus aureus [4]) | Ratio (Staphylococcus aureus [5]) | MIC (Staphylococcus aureus [6]) | MBC (Staphylococcus aureus [8]) | MIC (Staphylococcus aureus [9]) | diameter of the inhibition zone (DIZ) (Staphylococcus aureus [10]) | MBC (Staphylococcus aureus [11]) | Ratio (Staphylococcus aureus [13]) | MIC (Staphylococcus aureus [14]) | diameter of the inhibition zone (DIZ) (Enterococcus faecalis) | Ratio (Staphylococcus aureus [15]) | diameter of the inhibition zone (DIZ) (Bacillus anthracis) | MBC (Staphylococcus aureus [17]) | MIC (Staphylococcus aureus [18]) | MBC (Staphylococcus aureus [19]) | diameter of the inhibition zone (DIZ) [20] | also measured
1 | CCCCCCCSSc1ccccn1 | 6.25 µM (≈ 1.51 µg/mL) | 12.5 µM (≈ 3.02 µg/mL) | 25 µM | 25 µM (≈ 6.04 µg/mL) | 25 µM | 8 | 6.25 µM (≈ 1.51 µg/mL) | 25 µM (≈ 6.04 µg/mL) | 3.13 µM (≈ 0.756 µg/mL) | 46 mm | > 50 µM | >4 | 12.5 µM | 10 mm | >8 | 50 mm | > 50 µM | 12.5 µM (≈ 3.02 µg/mL) | > 50 µM | >50 mm | diameter of the inhibition zone (DIZ) (Acinetobacter baumannii [7]): 0 mm; diameter of the inhibition zone (DIZ) (Escherichia coli): 0 mm; diameter of the inhibition zone (DIZ) (Pseudomonas aeruginosa): 0 mm; diameter of the inhibition zone (DIZ) (Klebsiella pneumoniae): 0 mm; MBC (Staphylococcus aureus [12]): > 50 µM; diameter of the inhibition zone (DIZ) (Acinetobacter baumannii [16]): 0 mm; MIC50 (Staphylococcus aureus [21]): 12.5 µM (≈ 3.02 µg/mL); MIC90 (Staphylococcus aureus [21]): 12.5 µM (≈ 3.02 µg/mL); MIC (Staphylococcus aureus [22]): 50 µM; diameter of the inhibition zone (DIZ) (Enterobacter cloacae): 0 mm; MIC (Staphylococcus aureus [23]): 6.25 µM (≈ 1.51 µg/mL); diameter of the inhibition zone (DIZ) (Enterococcus faecium): 10 mm; Ratio (Staphylococcus aureus [24]): >4; MIC (Staphylococcus aureus [25]): 12.5 µM (≈ 3.02 µg/mL); Ratio (Staphylococcus aureus [26]): >8; diameter of the inhibition zone (DIZ) (Staphylococcus aureus [27]): >50 mm
2 | CN[C@H](CC(C)C)C(=O)N[C@H]1C(=O)N[C@@H](CC(N)=O)C(=O)N[C@H]2C(=O)N[C@H]3C(=O)N[C@H](C(=O)N[C@H](C(=O)O)c4cc(O)cc(O)c4-c4cc3ccc4O)[C@H](O)c3ccc(c(Cl)c3)Oc3cc2cc(c3O[C@@H]2O[C@H](CO)[C@@H](O)[C@H](O)[C@H]2O[C@H]2C[C@](C)(N)[C@H](O)[C@H](C)O2)Oc2ccc(cc2Cl)[C@H]1O [VANCOMYCIN] | > 50 µM | > 50 µM | 0.78 µM | 0.78 µM (≈ 1.13 µg/mL) | 0.78 µM | 1 | > 50 µM | 3.13 µM (≈ 4.54 µg/mL) | 3.13 µM (≈ 4.54 µg/mL) | 21 mm | 0.78 µM (≈ 1.13 µg/mL) | 2 | 0.78 µM | 21 mm | 2 | 26 mm | 0.78 µM (≈ 1.13 µg/mL) | 0.78 µM (≈ 1.13 µg/mL) | 1.56 µM (≈ 2.26 µg/mL) | 24 mm | MBC (Staphylococcus aureus [28]): 1.56 µM (≈ 2.26 µg/mL); diameter of the inhibition zone (DIZ) (Staphylococcus aureus [29]): 11 mm; Ratio (Staphylococcus aureus [30]): 2; diameter of the inhibition zone (DIZ) (Staphylococcus aureus [31]): 20 mm; diameter of the inhibition zone (DIZ) (Staphylococcus aureus [32]): 20 mm; diameter of the inhibition zone (DIZ) (Staphylococcus aureus [33]): 20 mm; MIC50 (Staphylococcus aureus [21]): 3.13 µM (≈ 4.54 µg/mL); MIC90 (Staphylococcus aureus [21]): 3.13 µM (≈ 4.54 µg/mL); MIC (Staphylococcus aureus [22]): 0.78 µM; MIC (Staphylococcus aureus [23]): 0.39 µM (≈ 0.565 µg/mL); diameter of the inhibition zone (DIZ) (Enterococcus faecium): 0 mm; Ratio (Staphylococcus aureus [24]): 1; MIC (Staphylococcus aureus [25]): 0.78 µM (≈ 1.13 µg/mL); diameter of the inhibition zone (DIZ) (Staphylococcus aureus [27]): 22 mm

Source: ChEMBL document CHEMBL4715813, “Allicin-inspired pyridyl disulfides as antimicrobial agents for multidrug-resistant Staphylococcus aureus” (Eur J Med Chem, 2018)
